A selection: hits, their analogues and other compounds. The true share with any hit is near 0.7%.
N-glyco inh: blocks N-linked glycosylation in D54 reporter cells; D54 ERlucT glycosylation luciferase reporter, 24 h; percent of 100 nM tunicamycin response; reporter increase, % at 12.5 µM; 360,000 tested, 0.23% active;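 active = mean luciferase reporter signal, scaled so untreated is 0 and the glycosylation-blocking control 100, at or above a set limit in every replicate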;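 note: luciferase carries N-glycosylation sites so blocking glycosylation raises the light; 0% = median of neutral control wells and 100% = median of 100 nM tunicamycin wells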
NPR2 activator: GC-B (human) receptor activation | P20594 | HEK293-GC-B cells, CNP EC30, cGMP TR-FRET; 0% at EC30 CNP, 100% saturating CNP | 370,000 tested, 0.11% active | AID 1920062 | activation, % at 10 µM;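 active = activation at 10 µM reaching about 35% in either raw or pattern-adjusted values, limit read from the data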
CaV13 ICDI inh: Primary screen for inhibitors of IQ motif and Ca2+-dependent inactivation inhibitor domain binding in CACNA1D, Förster resonance energy transfer in living cells, …; 340,000 tested, 0.098% active; AID 743397; inhibition, % at 12.3 µM; HEK cells, CFP/YFP FRET ICDI-IQ, plate reader, 10 min; percent FRET-ratio fall versus neutral wells;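 active = mean replicate inhibition of at least 30% and at least 1% of replicates passing that level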;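 note: 0% = median of the neutral control wells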
Vif imaging: inhibitors of HIV Vif; 340,000 tested, 0.35% active; HEK293T cells, Vif self-association by quenched fluorescence, imaging, 24 h; inhibition, % at 7.49 µM; in the data active = inhibition above about 50%, passing the limit was not always enough
XiGFP reactiv: reactivates the inactive X chromosome in mouse fibroblasts; XiGFP mouse fibroblasts, % GFP-positive cells imaging, 3 d; cells co-treated with 5-aza-dC sensitizer; scaled so ellipticine positive control = 100%; activation, % at 7.58 µM; 360,000 tested, 0.055% active; AID 743238;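 active = mean normalized replicate activation at least 10% and every replicate at or above 10%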;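 note: 0% = median of on-plate neutral control wells and 100% = ellipticine 6 µM median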
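Material: XiGFP fibroblasts, SV40-immortalized; Buffer or medium: DMEM containing 5-aza-dC; Compound dosing: single point; Times: 3 days compound exposure.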
NPR1 activator: GC-A (human) enzyme activation; 370,000 tested, 0.14% active; HEK293 GC-A cells, cGMP TR-FRET, EC30 ANP; 0% at EC30 ANP, 100% saturating ANP; P16066; AID 1671463; activation, % at 10 µM; in the data active = activation above about 40%
Target sequence (P16066 whole entry, looked up): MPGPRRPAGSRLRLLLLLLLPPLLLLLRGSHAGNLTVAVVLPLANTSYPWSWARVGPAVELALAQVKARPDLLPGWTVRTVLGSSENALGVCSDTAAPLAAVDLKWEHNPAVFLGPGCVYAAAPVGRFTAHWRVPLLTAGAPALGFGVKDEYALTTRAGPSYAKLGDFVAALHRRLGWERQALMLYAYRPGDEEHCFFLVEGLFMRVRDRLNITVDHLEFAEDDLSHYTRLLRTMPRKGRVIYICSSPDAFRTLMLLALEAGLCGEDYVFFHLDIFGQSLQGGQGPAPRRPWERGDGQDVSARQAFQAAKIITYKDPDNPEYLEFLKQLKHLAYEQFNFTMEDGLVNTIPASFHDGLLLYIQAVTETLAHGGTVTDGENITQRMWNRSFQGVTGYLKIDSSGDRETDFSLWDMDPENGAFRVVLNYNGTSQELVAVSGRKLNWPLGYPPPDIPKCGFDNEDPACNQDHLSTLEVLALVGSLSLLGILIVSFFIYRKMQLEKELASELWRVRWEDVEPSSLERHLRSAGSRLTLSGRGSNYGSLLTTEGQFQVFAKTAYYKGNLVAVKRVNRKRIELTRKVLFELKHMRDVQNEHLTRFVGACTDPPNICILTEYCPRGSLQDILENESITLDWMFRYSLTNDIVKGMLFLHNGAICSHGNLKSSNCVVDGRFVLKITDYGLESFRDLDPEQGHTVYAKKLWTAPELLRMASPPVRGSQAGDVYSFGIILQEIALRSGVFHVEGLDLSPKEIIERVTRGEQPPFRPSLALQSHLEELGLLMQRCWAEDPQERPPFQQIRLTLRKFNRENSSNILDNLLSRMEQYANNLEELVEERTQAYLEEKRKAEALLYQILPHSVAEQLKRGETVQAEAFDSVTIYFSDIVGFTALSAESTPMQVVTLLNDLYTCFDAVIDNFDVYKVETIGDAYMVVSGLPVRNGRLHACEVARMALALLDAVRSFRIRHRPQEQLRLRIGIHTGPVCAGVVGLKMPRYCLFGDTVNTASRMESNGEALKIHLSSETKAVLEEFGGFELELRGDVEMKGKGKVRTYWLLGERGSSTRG
Active calls of the source: *.

CC(C)CCN1C(=O)c2cccc3c(N)ccc(c23)C1=O was read as N-glyco inh 0, NPR2 activator 4, CaV13 ICDI inh active, XiGFP reactiv 99* and NPR1 activator 11.
`COc1ccc(NC(=O)N2CCCC2C(=O)NCc2ccc(F)cc2)cc1` (stereo not drawn) gave N-glyco inh 1, NPR2 activator -1, Vif imaging 7 and NPR1 activator -1.
For COc1cc(C2=NOC(C(=O)NCc3ccc(F)cc3)C2)cc(OC)c1OC (stereo not drawn) the results were N-glyco inh 24, NPR2 activator -5, CaV13 ICDI inh -3, Vif imaging 60* and NPR1 activator -3.
Screening CCOC(=O)c1ccccc1OCc1cc(/C=N/n2cnnc2)ccc1OC returned N-glyco inh 4, NPR2 activator -6, CaV13 ICDI inh -6, Vif imaging 94* and NPR1 activator -1.
`COc1ccc2c3c(n(C)c2c1)[C@H](CO)N(C(=O)Cc1ccccn1)CC31CCN(CC2CCOCC2)CC1` gave XiGFP reactiv 0.
`CCN1[C@H](C(=O)NC2CCCC2)[C@@H](CO)[C@@H]2Cn3c(ccc(-c4ccccc4F)c3=O)[C@@H]21` gave XiGFP reactiv 0.
Screening COc1ccc(/C=N/NC(=O)c2cccc(NC(=O)c3ccccc3Cl)c2)cc1 returned N-glyco inh 34*, NPR2 activator 3, CaV13 ICDI inh -7, Vif imaging 9, XiGFP reactiv 0 and NPR1 activator -3.
Screening CC(C)NC(=O)Nc1cccc2c1O[C@H](CN(C)Cc1ccc(-c3ccccc3)cc1)[C@@H](C)CN([C@H](C)CO)C2=O returned XiGFP reactiv 0.
Screening O=C(COc1ccc(S(=O)(=O)N2CCOCC2)cc1)NC1CC1 returned N-glyco inh 1, NPR2 activator -2, CaV13 ICDI inh -3, Vif imaging 52*, XiGFP reactiv 0 and NPR1 activator -1.
COc1cccc(C#Cc2ccc3c(c2)O[C@@H](CN(C)C(=O)c2ccccn2)[C@H](C)CN([C@H](C)CO)S3(=O)=O)c1 was read as XiGFP reactiv 0.
S=C(NCCNC(=S)Nc1ccccc1Cl)Nc1ccccc1Cl was read as N-glyco inh 6, NPR2 activator 3, CaV13 ICDI inh -2, XiGFP reactiv 0 and NPR1 activator -3.
`C[C@H]1CN([C@@H](C)CO)C(=O)c2cc(C#CC(C)(C)O)cnc2O[C@H]1CN(C)C(=O)C1CCCCC1` gave XiGFP reactiv 0.
For CNc1ccc(/C=C/C(=O)c2cccc3ccccc23)cc1[N+](=O)[O-] the results were N-glyco inh 46*, NPR2 activator 1, CaV13 ICDI inh -15, Vif imaging 3, XiGFP reactiv 0 and NPR1 activator 3.
For C=CCNc1nc(=S)[nH]c2cc(OC)c(OC)cc12 the results were N-glyco inh 2, NPR2 activator 37*, CaV13 ICDI inh -2, Vif imaging -3, XiGFP reactiv 0 and NPR1 activator 41*.
`CCCn1nnnc1SCC(=O)N1CCCCC1` gave N-glyco inh 0, NPR2 activator 6, CaV13 ICDI inh -4, Vif imaging 57*, XiGFP reactiv 0 and NPR1 activator 2.
O=C1[C@H]2[C@@H](c3ccc(F)cc3)N3C(=O)N(c4cccc(Br)c4)C(=O)[C@@]3(Cc3ccccc3)[C@H]2C(=O)N1C1CCCCC1 was read as N-glyco inh 67*, NPR2 activator -6, CaV13 ICDI inh -3, Vif imaging -6, XiGFP reactiv 0 and NPR1 activator -13.
`CCc1ccccc1OCC(=O)Nc1ccc(N2CCCC2)cc1C` gave N-glyco inh -3, NPR2 activator 1, CaV13 ICDI inh -6, Vif imaging -4, XiGFP reactiv 37* and NPR1 activator 1.
FC(F)(F)c1cccc(Oc2nc(-c3ccccc3)nnc2C(F)(F)F)c1 was read as N-glyco inh 2, NPR2 activator -2, CaV13 ICDI inh -3, Vif imaging -2 and NPR1 activator 5.

Screens as filed in PubChem BioAssay.
